This excerpt belongs to a sample that is enriched for hits.
Ecoli WT growth = growth inhibitors of wild type E. coli, primary screen, strain BW25113 wild type, absorbance readout | AID 552, 2006 | inhibition, % at 10 µM | actives 0.05% (n = 20,000) | E. coli BW25113 growth inhibition, OD600; in the data active = inhibition above about 40%;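 note: bacteria exposed to compound for 20 hours at 37 °C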
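System: bacterial strain in a whole-cell growth screen; medium: LB broth with 50 µg/mL kanamycin; detection: absorbance at 615 nm; schedule: 20 h exposure, 37 °C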
Numbers without * were called inactive.

SMILES	Ecoli WT growth
Cc1ccc(Cn2c(=N)c(C(=O)NCc3ccco3)cc3c(=O)n4ccccc4nc32)cc1	-4.5
COc1ccccc1-c1nc(S(=O)(=O)c2ccc(Cl)cc2)c(N(C)C)o1	-20.3
O=S(=O)(Nc1nc2ccccc2nc1NCC1CCCO1)c1cccs1 (stereo not given)	-5.2
N#Cc1nc(N2CCCCC2)nc(N2CCOCC2)n1	-26.2
Fc1ccc(-c2cnc[nH]2)cc1	-0.7
O=C(NCc1ccc2c(c1)OCO2)c1ccc(NS(=O)(=O)c2ccc3c(c2)OCCO3)cc1	14.5
CC(C)N(C(=O)CSc1nnc(NC(=O)C2CCC2)s1)C(C)C	-1.7
Cc1nc(-c2ccccc2)nc2[nH]c(=O)n(-c3ccccc3)c(=O)c12	-20.8
CCn1cc(C(=O)O)c(=O)c2ccc(C)nc21	26.4
COCCNC(=O)C(c1ccc(O)cc1)N(Cc1ccco1)C(=O)CCC(=O)Nc1nccs1 (stereo not given)	9.5
c1ccc(-c2nc3nonc3c3nc4ccccc4n23)cc1	7.3
CCOC(=O)N1CCN(c2cc3nccnc3cc2F)CC1	-7.1
COc1ccc(C2NCCc3cc(OC)c(OC)cc32)cc1OC (stereo not given)	0.9
O=C1CCCc2c1cc(C(=O)NCc1ccco1)c(=O)n2-c1ccc(Cl)cc1	5.2
Nc1c(Sc2ccccc2)c(=O)[nH]c(=O)n1Cc1ccccc1	1.8
COc1ccc(OC)c(S(=O)(=O)N2C(C)CCCC2C)c1 (stereo not given)	-18.9
CCc1ccc(C=NC23CN4CN(CN(C4)C2)C3)s1	8.8
Cc1nnc(NCc2n[nH]c(=O)c3ccccc23)c2ccccc12	-1.2
Cc1cccc(C)c1NC(=O)N1CCN(C2CCCCC2)CC1	15.7
CCOC(=O)/C(C(N)=NCc1ccco1)=C(/O)c1ccccc1	-5.1
Cc1ccc(N2C(N)=C(C#N)C(c3cccnc3)C3=C2CC(C)(C)CC3=O)cc1 (stereo not given)	-16.3
CS(=O)(=O)NCc1ccc(C(=O)NC2CCCCC2)cc1	4.5
COc1ccc(C)cc1NC(=O)c1nnn(Cc2cccc(F)c2)c1N	12.9
Cc1nnc(SCC(=O)N2CCC(C(=O)Nc3nccs3)CC2)n1Cc1ccccc1	-1.4
CCOC(=O)c1cn(CC)c2cc(N3CCOCC3)c(F)cc2c1=O	15.5
SMILES	Ecoli WT growth
COc1ccc(OC)c(NC(=O)CS(=O)(=O)c2ccccc2)c1	0.5
CCOc1nc(-c2ccc(C)cc2)ccc1-c1noc(-c2cccnc2)n1	-7.7
CCOc1ccccc1NC(=O)CN(c1ccc(C)cc1)S(=O)(=O)c1c(C)noc1C	2.8
CCN1CCN(c2cc3c(cc2F)c(=O)c(C(=O)O)cn3C2CC2)CC1	72.2*
COc1ccc(C)cc1S(=O)(=O)Nc1cccc(SC)c1	7.9
COc1ccccc1-n1cnc2cc(NC(C)=O)ccc21	15.5
O=C(c1ccc(NC(=O)C2(c3ccccc3)CCOCC2)cc1)N1CCOCC1	-26.7
CC1(C)CC(=O)N(CC(=O)NCc2ccccc2)c2ccccc2S1(=O)=O	1.7
Cc1cc(C)n(-c2nc3c(c(=O)[nH]c(=O)n3C)n2Cc2ccc(F)cc2)n1	-1.1
CC1=C(C(=O)OCCOC(C)C)C(c2cc3c(cc2Br)OCO3)C2=C(CCCC2=O)N1 (stereo not given)	7.4
CC(C)OP(=O)(c1ccc(N(C)C)cc1)C(O)c1ccncc1 (stereo not given)	-8.0
CCOc1ccc2sc(NS(=O)(=O)c3ccc(OC)c(OC)c3)nc2c1	-16.3
C=CCOc1ccccc1C1C2=C(CC(C)(C)CC2=O)Nc2c1c(=O)n(C)c(=O)n2C (stereo not given)	-5.6
CC(=O)c1cccc(NC(=O)c2ccc(N(C)S(C)(=O)=O)cc2)c1	-18.0
CC1CCc2cc(F)cc3c(=O)c(C(=O)O)cn1c23 (stereo not given)	43.9*
CCCNc1nc2c(c(=O)[nH]c(=O)n2C)n1CCCc1ccccc1	-25.5
Cc1ccc(C(=O)NC2CC3CCCC(C2)N3C(=O)NC2CCCCC2)cc1 (stereo not given)	-0.7
O=C(NCC(=O)N(c1ccc2c(c1)OCCO2)C(C(=O)NC1CCCC1)c1ccco1)c1ccco1 (stereo not given)	-5.2
COc1ccc(S(=O)(=O)Nc2ccccn2)c(C)c1C	-15.2
CC(C)(C)c1ccc(S(=O)(=O)NCC(=O)N2CCN(C(=O)c3ccco3)CC2)cc1	-0.4
COc1ccccc1OCC(=O)NCC1CCCCC1	2.1
COc1cc(C2C(C#N)=C(N)OC3=C2C(=O)CCC3)ccc1OC(=O)N1CCOCC1 (stereo not given)	7.5
CCOC(=O)N1CCN(C(=O)CN(Cc2ccccc2)S(=O)(=O)c2ccc(OC)c(C)c2)CC1	-4.4
COc1cc(OC)cc(C(=O)N2c3ccc(F)cc3CCC2C)c1 (stereo not given)	0.6
O=C(O)c1cccnc1SCCc1ccccc1	-22.1
SMILES	Ecoli WT growth
CCC(=O)c1cc(F)c(N2CCN(C(=O)Cc3ccccc3)CC2)cc1C	-17.0
Cc1ccc(NC(=O)CN2CC(C)SC2=NC2CCCCC2)cc1 (stereo not given)	8.1
CC1CCc2cc(F)cc3c(O)c(C(=O)NCC4CCCO4)c(=O)n1c23 (stereo not given)	7.2
Cc1c(F)cccc1NS(=O)(=O)c1ccccc1C#N	-22.3
CCN1CCN(C(=O)c2cn(CC)c3ccc(S(=O)(=O)N(C)C)cc3c2=O)CC1	4.6
CCOc1ccccc1N1CC(C(=O)Nc2ccc(C(=O)O)cc2)CC1=O (stereo not given)	-12.5
O=C(Cn1nnc2ccccc2c1=O)NC1CCCc2ccccc21 (stereo not given)	-0.1
O=C(Cn1c(=O)[nH]c2ccsc2c1=O)N1CCN(c2ccc(F)cc2)CC1	-5.3
CCOC(=O)C1CCN(C(=O)Nc2ccc(Cl)cc2Cl)CC1	-8.2
COc1ccc(OC)c(-n2c(CN3CCC(C(N)=O)CC3)nc3ccccc3c2=O)c1	-18.4
CC(C)CCOP(=O)(c1ccc(N(C)C)cc1)C(O)c1ccccn1 (stereo not given)	-15.2
N#Cc1cc2ccc(N3CCOCC3)cc2cc1C#N	1.9
CCn1cc(C(=O)O)c(=O)c2cc(F)c(N3CCNCC3)nc21	75.3*
O=C(COC(=O)C12CC3CC(CC(O)(C3)C1)C2)N1CCN(S(=O)(=O)c2ccc(Cl)cc2)CC1	2.2
CCOC(=O)N1CCN(C(=O)c2cn(CC)c3cc(N4CCN(C)CC4)c(F)cc3c2=O)CC1	70.9*
CCSc1ccccc1C(=O)Nc1cc(C)on1	-25.4
Cc1cccc(NC(=O)CCN2CC(C)OC(C)C2)c1 (stereo not given)	-22.2
CCn1cc(C(=O)OCc2ccc(F)cc2)c(=O)c2ccc(C)nc21	-7.6
CC1CCC(N2CCN(c3ncccn3)CC2)CC1 (stereo not given)	-18.4
O=C(NCc1ccc2c(c1)OCO2)C1CCC(CNc2c(N3CCCCC3)c(=O)c2=O)CC1 (stereo not given)	6.4

Assay outcomes (PubChem BioAssay)
